# Measurements collected from several papers.
# Lines come from different studies, so protocols differ.
# Target: Serine/threonine-protein kinase BRSK1 (BRSK1, Homo sapiens, UniProt Q8TDC3)
# Sequence (Q8TDC3 1-778, as in one of the studies): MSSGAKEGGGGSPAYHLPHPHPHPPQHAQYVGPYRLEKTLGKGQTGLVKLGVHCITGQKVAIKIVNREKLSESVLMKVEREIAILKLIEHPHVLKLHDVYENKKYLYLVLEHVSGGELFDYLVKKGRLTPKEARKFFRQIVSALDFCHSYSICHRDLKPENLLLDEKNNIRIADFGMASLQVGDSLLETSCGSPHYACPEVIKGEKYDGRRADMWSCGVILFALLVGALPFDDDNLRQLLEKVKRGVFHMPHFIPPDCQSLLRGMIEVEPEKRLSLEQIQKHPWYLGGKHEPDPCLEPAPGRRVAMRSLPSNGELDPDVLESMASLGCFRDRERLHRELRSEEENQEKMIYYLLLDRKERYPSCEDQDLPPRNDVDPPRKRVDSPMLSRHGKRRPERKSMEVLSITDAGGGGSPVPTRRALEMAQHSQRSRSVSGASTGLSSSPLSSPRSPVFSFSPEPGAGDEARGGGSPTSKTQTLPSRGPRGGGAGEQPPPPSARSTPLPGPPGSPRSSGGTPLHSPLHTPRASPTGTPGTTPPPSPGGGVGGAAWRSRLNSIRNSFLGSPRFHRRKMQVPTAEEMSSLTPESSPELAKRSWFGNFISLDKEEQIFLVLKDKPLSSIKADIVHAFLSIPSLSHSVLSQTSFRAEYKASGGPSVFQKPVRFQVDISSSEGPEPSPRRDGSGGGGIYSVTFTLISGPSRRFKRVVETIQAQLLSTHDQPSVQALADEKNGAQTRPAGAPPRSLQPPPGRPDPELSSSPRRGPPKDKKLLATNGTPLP
SMILES,effect on,mode,technique,concentration,quantity,result
Nc1ncnc2occ(-c3ccc(NC(=O)Nc4cc(C(F)(F)F)ccc4F)cc3)c12,cell-free assay,inhibitor,,20 µM,remaining signal,8.4%
Oc1cccc(-c2nc(N3CCOCC3)c3oc4ncccc4c3n2)c1,enzyme activity,inhibitor,,10 µM,remaining activity,109%
Cc1ccc(Nc2nccc(N(C)c3ccc4c(C)n(C)nc4c3)n2)cc1S(N)(=O)=O,enzyme activity,inhibitor,,0.3 µM,inhibition,18%
CC(C)(O)c1cncc(-c2nc3ccc(F)cc3n2C2CC2)c1,cell-free assay,,competition with immobilised ligand,1 µM,remaining binding,100%
N#CCCc1ccc2c(c1)-c1[nH]c3ccc([N+](=O)[O-])cc3c1CC(=O)N2,cell-free assay,,,0.5 µM,remaining signal,46.8%
CN(C)C(=O)Cn1cc(-c2nc(C3(c4ccc(-c5cnc(N)nc5)cc4)CC3)no2)cn1,cell-free assay,,competition with immobilised ligand,1 µM,remaining binding,93%
O=C1NC(=O)c2cc(Nc3ccc(F)cc3)c(Nc3ccc(F)cc3)cc21,cell-free assay,,,0.5 µM,remaining signal,94.3%
Cn1c(=O)n(-c2ccc(C(C)(C)C#N)cc2)c2c3cc(-c4cnc5ccccc5c4)ccc3ncc21,enzyme activity,inhibitor,,10 µM,remaining activity,85%
CNC(=O)c1cc(Oc2ccc(NC(=O)Nc3ccc(Cl)c(C(F)(F)F)c3)cc2)ccn1,enzyme activity,inhibitor,,10 µM,inhibition,20%
CC(=O)N1CCC(c2ccc(C(=O)NC(=N)N)cc2C(F)(F)F)CC1,cell-free assay,,competition with immobilised ligand,1 µM,remaining binding,87%
CCCOc1ccc(OC)c(F)c1C(=O)c1ccc(C(=O)N[C@@H]2CNC[C@H]2NC(=O)c2ccc3[nH]ncc3c2)cc1,enzyme activity,inhibitor,,10 µM,remaining activity,40%
CCCCN(CCCC)C(=O)CN1C[C@@H](c2cc(OC)c3c(c2)OCO3)[C@H](C(=O)O)[C@H]1CC(C)(C)CCC,cell-free assay,,competition with immobilised ligand,1 µM,remaining binding,88.9%
CNc1cccc2cc(C(=O)Nc3ccc(C(=O)O)cc3)c(=O)[nH]c12,enzyme activity,inhibitor,,10 µM,inhibition,2.7%
O=C(Nc1cnn(-c2csc(C(=O)NC3COC3)c2)c1)Nc1c(F)cccc1Cl,enzyme activity,inhibitor,,5 µM,remaining activity,99.4%
NS(=O)(=O)c1cc(NC(=O)Cc2ccccc2)ccc1Oc1cccc(Cl)c1,cell-free assay,,competition with immobilised ligand,1 µM,remaining binding,91%
CC(C)(C)c1nc(-c2cccc(NS(=O)(=O)c3c(F)cccc3F)c2F)c(-c2ccnc(N)n2)s1,enzyme activity,inhibitor,radiometric,1 µM,remaining activity,105%
CCN(CC)CCNC(=O)c1c(C)[nH]c(/C=C2\C(=O)Nc3ccc(F)cc32)c1C,enzyme activity,inhibitor,,10 µM,inhibition,82%
O=C(Nc1cnn(-c2csc(C(=O)NC3COC3)c2)c1)Nc1ccccc1Cl,enzyme activity,inhibitor,,5 µM,remaining activity,85.5%
Cc1cnc(NC2CCOCC2)nc1-n1cnc(C(=O)NC(CN)c2cc(F)cc(Cl)c2)c1 (stereo not drawn),enzyme activity,inhibitor,radiometric,1 µM,remaining activity,77%
CNC(=O)c1ccc(Nc2ncc(C(F)(F)F)c(NCc3nccnc3N(C)S(C)(=O)=O)n2)cc1,cell-free assay,,competition with immobilised ligand,0.1 µM,remaining binding,100%
CN1CC(Oc2cnc(C#N)cc2-c2ccn3nc(NC(=O)C4CC4)cc3c2)C1,enzyme activity,inhibitor,,1 µM,inhibition,6%
CC(C)(O)[C@H]1CC[C@H](Nc2ccc3ncc(-c4cccc(C(F)(F)F)c4)n3n2)CC1,enzyme activity,inhibitor,,1 µM,remaining activity,98.1%
C[C@H](c1ccc(F)cc1)N(Cc1cccc(C(=O)O)c1)C(=O)c1cnc2ccccc2c1,cell-free assay,,competition with immobilised ligand,1 µM,remaining binding,100%
CCCS(=O)(=O)Nc1ccc(F)c(C(=O)c2c[nH]c3ncc(-c4ccc(Cl)cc4)cc23)c1F,enzyme activity,inhibitor,,1 µM,inhibition,< 10%
COc1cc2ncnc(Nc3ccc(Oc4ccccc4)cc3C)c2cc1OC,enzyme activity,inhibitor,,1 µM,inhibition,1%
CN([C@@H]1CCc2c(CC(=O)O)c3ccccc3n2C1)S(=O)(=O)c1ccc(F)cc1,cell-free assay,,competition with immobilised ligand,1 µM,remaining binding,100%
FC(F)(F)Oc1cccc(-c2cnc3ccc(-c4ccncc4)nn23)c1,enzyme activity,inhibitor,radiometric,5 µM,activity vs control,82%
